# In PubChem BioAssay AID1230 (PCMD, 2008):
# The campaign covered roughly 210,000 compounds. About 220 (0.1%) were called active. Many of the other results were omitted from the sample, so actives are more common in it than they were. A number with no mark means an inactive call.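 How the source made its calls: active means signal enhancement of 30% or more; inactive means the rest.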
# Target: E3 ubiquitin-protein ligase Mdm2 (Homo sapiens) (UniProt Q00987)
# Experiment: MDM2-luciferase reporter signal enhancers, primary screen, MDM2 E3 ligase inhibitor project, cell-based, luminescence, 1536-well (AID 1230);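 further: luminescence tracks abundance of the self-degrading MDM2-luciferase fusion protein; higher signal means inhibition of MDM2 E3 ligase activity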
# Conditions: cell-based MDM2 ubiquitination luciferase reporter, 2 h; at 5 µM; active compounds read high; 0 = plate control, 100 = twice control, blank-subtracted
# In short: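 Test system: stable mammalian line carrying autodegrading MDM2–luciferase fusion reporter; quantity: 2000 cells in each well; times: 4 h cell settling then 2 h compound exposure, 37 °C; detection: luminescence with SteadyLite reagent, 15 min at room temperature; evaluation: percent signal gain over controls, blank-subtracted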
# Chain of E3 ubiquitin-protein ligase Mdm2 (Homo sapiens) (Q00987 whole entry, looked up, the tested form may be a part): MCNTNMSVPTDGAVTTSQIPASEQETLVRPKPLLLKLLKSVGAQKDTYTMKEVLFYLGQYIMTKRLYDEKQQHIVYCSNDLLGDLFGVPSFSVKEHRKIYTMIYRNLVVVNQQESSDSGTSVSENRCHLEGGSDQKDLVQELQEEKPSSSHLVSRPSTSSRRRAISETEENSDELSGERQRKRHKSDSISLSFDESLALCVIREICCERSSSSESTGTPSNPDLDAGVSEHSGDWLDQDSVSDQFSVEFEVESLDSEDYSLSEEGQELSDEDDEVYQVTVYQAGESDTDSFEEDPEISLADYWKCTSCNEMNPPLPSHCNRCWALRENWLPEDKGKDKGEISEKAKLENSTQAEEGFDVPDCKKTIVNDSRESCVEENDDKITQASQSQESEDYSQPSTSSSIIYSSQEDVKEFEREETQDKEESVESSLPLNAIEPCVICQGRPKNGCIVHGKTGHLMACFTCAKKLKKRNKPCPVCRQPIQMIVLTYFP
row,Structure (SMILES),signal enhancement
1,Cc1cc(=O)oc2cc(OCCC[n+]3ccccc3)ccc12,-9.35%
2,COc1ccc(COCCN2CCN(S(=O)(=O)c3ccccc3)CCC2=O)cc1,16.8%
3,O=C(Oc1ccccc1C(=S)N1CCCCC1)c1cc([N+](=O)[O-])cc([N+](=O)[O-])c1,-1.87%
4,C/C(=N\NC(=O)c1nc(C)cc(C)n1)c1ccccc1,-2.38%
5,COc1cc(C=O)ccc1Oc1nnnn1-c1ccccc1,-12.6%
6,Oc1c(Br)cc(/C=N/NC(=S)NCC2CCCO2)cc1Br (configuration not stated),-4.26%
7,N#CCC(=O)N/N=C/c1cn(Cc2ccc3ccccc3c2)c2ccccc12,-6.67%
8,COc1ccc(NC(=S)Nc2ccccc2Cl)cn1,-15.3%
9,O=c1cc(CCl)nc2scc(-c3ccccc3)n12,-0.33%
10,O=C(O)C#Cc1cccc2ccccc12,-21.3%
11,Cc1nc(/N=C(\N)NC(=O)NC2CCCCC2)nc2ccccc12,-4.72%
12,Cc1onc(NC(=O)c2ccc([N+](=O)[O-])o2)c1Br,-5.7%
13,Cc1cc(NC(=O)OC(C)C)ccc1-c1ccc(NC(=O)OC(C)C)cc1C,0.08%
14,CCOC(=O)CN(C(=O)COc1nc(C)cc(C)c1C#N)c1ccc(Cl)cc1,-12.8%
15,Cc1ccc2c(c1)nnc1nnc(SCC(=O)O)n12,0.72%
16,Cc1cc(SCC(=O)c2ccccc2)nc(SCC(=O)c2ccccc2)n1,-22.4%
17,CC(=O)Nc1ccc(OCC(=O)NCc2ccc(C)cc2)cc1,-12.3%
18,CCOC(=O)c1cc(C)nc(S(C)(=O)=O)c1C#N,-11%
19,COc1ccccc1C1CCN(c2ccc([N+](=O)[O-])cn2)CC1,-10.5%
20,C/C(=N\NC(N)=S)c1cccnc1,54.3% (active)
21,CC(C)CCNC(=O)C1CCC(CNc2c(N3CCC(C)CC3)c(=O)c2=O)CC1 (configuration not stated),-5.11%

row,Structure (SMILES),signal enhancement
1,COc1ccc(NC(=O)C2=C(C)NC(=O)NC2c2ccccc2[N+](=O)[O-])cc1 (configuration not stated),-9.62%
2,CCOC(=O)C(=CNNc1ccsc1C(=O)OC)C(=O)OCC,-27.3%
3,CSc1sc(C(=O)NC(=O)NCc2cccnc2)c(C)c1-c1ccon1,-12.8%
4,Cc1noc(C)c1COC(=O)COc1ccc(-c2ccccc2)cc1,-6.72%
5,COc1ccccc1NC(=O)c1cc(Cl)nc2ccccc12,-12.4%
6,CNC(=O)c1csc(Cc2c(Cl)sc3ccc(Cl)cc23)n1,-3.68%
7,COc1ccc(OCC(O)CNCCNc2nccc(C(F)(F)F)n2)cc1 (configuration not stated),-12.4%
8,CCc1cc2c(=O)c(-c3ccc(F)cc3)c(C(F)(F)F)oc2cc1OCC(=O)O,-6.75%
9,Cc1cc(C)cc(OCC(=O)NNC(=O)CCN2C(=O)c3ccccc3C2=O)c1,31.1% (active)
10,NC1=NC[C@@H](Cc2ccc(O)cc2)N1CC1CCCCC1,7.84%
11,Cn1c(=NC(=O)c2ccc3c(c2)OCCO3)sc2cc(S(C)(=O)=O)ccc21,37% (active)
12,Cc1ccc(S(=O)(=O)NC(=O)N2CCCN(Cc3ccc(F)cc3)CC2)cc1,-8.58%
13,O=C(CCCCCN1C(=O)c2cccc3cccc(c23)C1=O)NCc1ccco1,-8.79%
14,c1csc(-c2nnc(COc3ncnc4sccc34)o2)c1,-10.9%
15,OC(c1nnc(-c2ccccc2)o1)c1cccs1 (configuration not stated),31.9% (active)
16,COc1ccc(CCNC(=O)C2CC3Cn4c(nc5cc(C)c(C)cc54)C3N2C)cc1 (configuration not stated),13%
17,N/C(=N\OC(=O)Nc1ccccc1)c1ccno1,-4.12%
18,O=C(NC(=S)Nc1cccc2c(O)cccc12)c1cccc(Br)c1,-0.26%
19,CCNC(=O)CCc1nc(-c2ccc(C)cc2)no1,8.03%
20,COc1ccccc1OCC(=O)O/N=C(\N)c1ccccn1,-10.7%
21,Nc1nc(Sc2ncccc2[N+](=O)[O-])n[nH]1,1.65%

row,Structure (SMILES),signal enhancement
1,Cc1nc2c(ncn2-c2ccccc2)c(=O)n1NC(=O)CN1CCCC1,-14.3%
2,CC(C)(C)CN1C(=O)C(=O)NC[C@H]1Cc1cccc2ccccc12,-5.59%
3,Cc1cc(C)cc(NS(=O)(=O)c2ccc(F)cc2)c1,-8.71%
4,Clc1cccc(CN2COc3c(cc(Cl)c4cccnc34)C2)c1,46.8% (active)
5,O=C(CCCOc1ccccc1)Nc1cccc(C(=O)O)c1,-14.6%
6,CSc1nnc(SCc2nc3sc(C(=O)O)c(C)c3c(=O)[nH]2)s1,-16.2%
7,Cc1cc(C)nc(SCc2cn3c(C)cc(C)nc3n2)n1,-13.6%
8,O=C1CCCCC1C(=O)c1ccccc1 (configuration not stated),-74.7%
9,CC(C)(C)c1cc(P(=O)(c2ccccc2)c2ccccc2)ccc1O,-14%
10,O=S(=O)([N-]c1nc2ccccc2nc1-[n+]1ccc(Cc2ccccc2)cc1)c1ccc(Br)s1,-17.8%
11,CC(=O)N(OCc1ccc(OC(C)C)c(Cl)c1)C(C)=O,-12.5%
12,CCCc1nc2c(c(=O)c3ccccc3n2C)c(=O)n1-c1cc(C)cc(C)c1,-9.46%
13,CCOC(=O)C1CCN(C(=O)Nc2ccc(C)c(Cl)c2)CC1,-11.1%
14,O=C(CSc1nnnn1-c1ccc(O)cc1)c1ccc(F)cc1,-12.1%
15,CCCc1nc2oc3c(=O)[nH]cnc3c2c2c1COC(C)(C)C2,1.7%
16,Cc1ccc(Oc2nc(-c3ccccn3)nc3ccccc23)cc1,-1.85%
17,O=C(CCC(=O)OCc1ccc(Cl)cc1)Nc1ccccc1,-8.79%
18,CN(c1ccc(OCC(=O)NC2=NCCS2)cc1)S(=O)(=O)c1ccc(F)cc1,-0.06%
19,CCCCNC(=O)OCCSCCS(=O)(=O)c1ccc(Cl)cc1,-11.5%
20,COc1ccccc1CNC(=O)Cn1c(=O)oc2cc(Cl)ccc21,-8.67%
